ChEMBL document CHEMBL1764974, “The discovery of phthalazinone-based human H1 and H3 single-ligand antagonists suitable for intranasal administration for the treatment of allergic rhinitis” (J Med Chem, 2011)

Experiments:
[1] = Volume of distribution at steady state in Beagle dog at 3 mg/kg, po and 1 mg/kg, iv; type: ADME, organism-based, Canis lupus familiaris; conditions: in vivo, read-out: Vdss
Summary of the method: (§1)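 Male Beagle dogs (n = 3) dosed 3.0 mg/kg po and 1.0 mg/kg iv. Clearance, Vss, t1/2 and F are given with ranges, and clearance as % of liver blood flow. Unchanged drug excreted in urine was measured over 24 h.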

[2] = molecular target: Cytochrome P450 2C9 (Homo sapiens, UniProt P11712); assay: Inhibition of CYP2C9; type: ADME
Sequence of Cytochrome P450 2C9 (P11712 whole entry): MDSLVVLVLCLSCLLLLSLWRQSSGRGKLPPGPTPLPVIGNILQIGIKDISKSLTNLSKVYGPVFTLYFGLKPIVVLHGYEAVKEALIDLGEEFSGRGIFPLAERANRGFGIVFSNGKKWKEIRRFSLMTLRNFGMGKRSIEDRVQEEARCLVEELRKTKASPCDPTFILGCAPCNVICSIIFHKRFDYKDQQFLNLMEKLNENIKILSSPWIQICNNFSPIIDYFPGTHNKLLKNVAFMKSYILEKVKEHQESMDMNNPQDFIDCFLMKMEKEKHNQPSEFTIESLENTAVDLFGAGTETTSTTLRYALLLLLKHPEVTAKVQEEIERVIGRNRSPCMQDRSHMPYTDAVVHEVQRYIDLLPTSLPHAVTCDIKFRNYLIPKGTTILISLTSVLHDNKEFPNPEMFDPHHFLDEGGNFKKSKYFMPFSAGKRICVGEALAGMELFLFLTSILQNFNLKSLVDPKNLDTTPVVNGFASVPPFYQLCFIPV

[3] = Clearance in Beagle dog at 3 mg/kg, po and 1 mg/kg, iv; type: ADME, organism-based, Canis lupus familiaris; conditions: in vivo; summary of the method: as §1
[4] = Unchanged drug level in Beagle dog urine at 3 mg/kg, po and 1 mg/kg, iv after 24 hrs; type: ADME, organism-based, Canis lupus familiaris; conditions: read-out: Activity; summary of the method: as §1
[5] = molecular target: Cytochrome P450 3A4 (Homo sapiens, UniProt P08684); assay: Inhibition of CYP3A4; type: ADME
Sequence of Cytochrome P450 3A4 (P08684 whole entry): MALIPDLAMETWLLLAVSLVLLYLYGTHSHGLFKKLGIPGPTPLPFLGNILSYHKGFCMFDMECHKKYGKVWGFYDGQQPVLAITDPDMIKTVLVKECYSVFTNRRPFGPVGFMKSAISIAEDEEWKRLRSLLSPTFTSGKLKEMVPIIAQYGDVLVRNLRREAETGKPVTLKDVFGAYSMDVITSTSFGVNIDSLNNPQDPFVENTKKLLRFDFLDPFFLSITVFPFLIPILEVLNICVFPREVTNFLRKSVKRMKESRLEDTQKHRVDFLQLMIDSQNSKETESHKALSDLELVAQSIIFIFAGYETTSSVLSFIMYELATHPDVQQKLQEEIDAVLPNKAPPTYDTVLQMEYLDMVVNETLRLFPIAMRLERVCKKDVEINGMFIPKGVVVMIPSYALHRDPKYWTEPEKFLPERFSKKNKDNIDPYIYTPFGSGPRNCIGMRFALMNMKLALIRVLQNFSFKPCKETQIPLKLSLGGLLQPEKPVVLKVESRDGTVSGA

[6] = molecular target: Cytochrome P450 2D6 (Homo sapiens, UniProt P10635); assay: Inhibition of CYP2D6; type: ADME
Sequence of Cytochrome P450 2D6 (P10635 whole entry): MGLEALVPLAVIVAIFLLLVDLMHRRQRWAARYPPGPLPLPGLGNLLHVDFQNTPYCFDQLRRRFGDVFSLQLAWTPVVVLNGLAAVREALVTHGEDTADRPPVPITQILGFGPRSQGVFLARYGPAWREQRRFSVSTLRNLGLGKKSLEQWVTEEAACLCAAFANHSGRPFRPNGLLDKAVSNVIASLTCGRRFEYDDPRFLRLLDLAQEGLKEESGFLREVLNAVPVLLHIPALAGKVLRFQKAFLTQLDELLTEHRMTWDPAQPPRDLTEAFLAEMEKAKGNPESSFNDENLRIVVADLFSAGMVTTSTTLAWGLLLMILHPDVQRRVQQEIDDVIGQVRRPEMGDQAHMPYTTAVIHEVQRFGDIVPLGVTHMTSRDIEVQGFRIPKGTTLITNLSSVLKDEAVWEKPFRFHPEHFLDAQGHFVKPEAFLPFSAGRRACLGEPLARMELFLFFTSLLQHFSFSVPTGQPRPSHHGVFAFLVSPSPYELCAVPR

[7] = molecular target: Histamine H4 receptor (Homo sapiens, UniProt Q9H3N8); assay: Binding affinity to human histamine H4 receptor
Sequence of Histamine H4 receptor (Q9H3N8 whole entry): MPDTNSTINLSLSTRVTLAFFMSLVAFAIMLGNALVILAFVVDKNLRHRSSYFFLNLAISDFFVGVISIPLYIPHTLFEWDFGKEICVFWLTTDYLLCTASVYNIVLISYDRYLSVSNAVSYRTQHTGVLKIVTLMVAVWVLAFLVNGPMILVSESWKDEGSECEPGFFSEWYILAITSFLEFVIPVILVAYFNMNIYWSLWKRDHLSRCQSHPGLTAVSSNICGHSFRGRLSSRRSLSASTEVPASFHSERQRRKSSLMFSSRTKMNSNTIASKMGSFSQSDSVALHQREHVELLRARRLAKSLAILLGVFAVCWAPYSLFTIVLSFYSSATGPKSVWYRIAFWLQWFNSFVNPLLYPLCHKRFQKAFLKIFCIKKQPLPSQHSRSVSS

[8] = molecular target: T1, Voltage-gated inwardly rectifying potassium channel KCNH2 (Homo sapiens, UniProt Q12809); assay: Inhibition of human ERG by patch clamp assay
T1 sequence (Q12809 whole entry): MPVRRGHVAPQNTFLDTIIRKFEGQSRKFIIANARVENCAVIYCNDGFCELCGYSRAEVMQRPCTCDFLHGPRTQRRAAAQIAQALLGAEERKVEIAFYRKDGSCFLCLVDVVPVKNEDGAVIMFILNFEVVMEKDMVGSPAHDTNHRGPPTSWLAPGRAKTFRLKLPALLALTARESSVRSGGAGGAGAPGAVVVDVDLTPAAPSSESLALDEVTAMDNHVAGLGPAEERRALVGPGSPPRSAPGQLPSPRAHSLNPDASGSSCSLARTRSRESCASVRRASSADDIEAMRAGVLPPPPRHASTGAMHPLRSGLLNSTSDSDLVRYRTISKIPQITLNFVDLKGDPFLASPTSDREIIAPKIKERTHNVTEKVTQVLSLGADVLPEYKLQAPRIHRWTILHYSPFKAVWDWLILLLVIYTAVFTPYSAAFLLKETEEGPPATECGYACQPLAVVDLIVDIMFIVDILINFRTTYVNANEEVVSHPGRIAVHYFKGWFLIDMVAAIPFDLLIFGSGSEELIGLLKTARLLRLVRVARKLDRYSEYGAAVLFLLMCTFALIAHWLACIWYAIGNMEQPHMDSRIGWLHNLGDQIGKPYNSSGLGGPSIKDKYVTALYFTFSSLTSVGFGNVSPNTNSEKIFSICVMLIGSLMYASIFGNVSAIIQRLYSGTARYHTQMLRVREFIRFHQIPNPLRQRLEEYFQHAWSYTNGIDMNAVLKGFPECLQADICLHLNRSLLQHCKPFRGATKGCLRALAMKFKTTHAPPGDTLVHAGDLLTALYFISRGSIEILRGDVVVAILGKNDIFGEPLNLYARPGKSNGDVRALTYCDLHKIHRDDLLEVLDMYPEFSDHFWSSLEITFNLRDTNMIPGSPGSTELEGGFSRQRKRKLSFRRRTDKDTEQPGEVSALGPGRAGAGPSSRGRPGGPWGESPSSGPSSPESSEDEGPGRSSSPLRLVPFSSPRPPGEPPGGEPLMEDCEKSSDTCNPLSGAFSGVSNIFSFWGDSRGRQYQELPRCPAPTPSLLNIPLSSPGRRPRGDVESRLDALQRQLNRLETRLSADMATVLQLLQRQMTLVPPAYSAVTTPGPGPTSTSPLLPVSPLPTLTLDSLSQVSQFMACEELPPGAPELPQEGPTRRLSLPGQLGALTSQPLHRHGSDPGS

[9] = tested on: Rattus norvegicus; assay: Liver blood flow in CD rat at 3 mg/kg, po and 1 mg/kg, iv; type: ADME, organism-based; conditions: in vivo
Summary of the method: (§2)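 Male CD rats dosed 3.0 mg/kg po and 1.0 mg/kg iv, groups of 3 or 7 animals. Clearance, Vss, t1/2 and F are reported with ranges, and clearance is also expressed as % of liver blood flow.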

[10] = molecular target: T2, Histamine H1 receptor (Homo sapiens, UniProt P35367); assay: Antagonist activity at human recombinant histamine H1 receptor expressed in intact CHO cells assessed as inhibition of histamine-induced cellular calcium mobilization by FLIPR assay; type: functional, cell-based
T2 sequence (P35367 whole entry): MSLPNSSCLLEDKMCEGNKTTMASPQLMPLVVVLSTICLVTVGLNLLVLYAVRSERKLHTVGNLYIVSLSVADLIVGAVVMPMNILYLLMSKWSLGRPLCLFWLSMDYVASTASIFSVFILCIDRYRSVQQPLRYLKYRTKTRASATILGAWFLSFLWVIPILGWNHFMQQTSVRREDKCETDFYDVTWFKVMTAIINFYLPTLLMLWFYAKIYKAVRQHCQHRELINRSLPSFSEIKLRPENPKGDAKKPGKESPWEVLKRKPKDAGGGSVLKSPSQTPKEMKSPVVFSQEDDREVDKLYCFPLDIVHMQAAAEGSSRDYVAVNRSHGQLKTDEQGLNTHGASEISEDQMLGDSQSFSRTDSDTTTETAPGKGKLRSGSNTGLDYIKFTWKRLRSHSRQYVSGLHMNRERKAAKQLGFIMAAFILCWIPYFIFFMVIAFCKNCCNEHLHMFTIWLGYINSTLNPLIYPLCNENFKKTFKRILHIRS
Summary of the method: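 Human recombinant H1 receptor in intact CHO cells; inhibition of agonist-induced calcium mobilization read with Fluo-4AM in FLIPR. EC50 came from a four-parameter logistic fit, and pA2 = log(DR−1) − log[B], where DR is the EC50 ratio versus control.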

[11] = tested on: Liver microsomes; assay: Metabolic stability in human liver microsomes; type: ADME, Microsome
[12] = tested on: Canis familiaris; assay: Liver blood flow in Beagle dog at 3 mg/kg, po and 1 mg/kg, iv; type: ADME, organism-based, Canis lupus familiaris; conditions: in vivo; summary of the method: as §1
[13] = Ratio of drug level in brain to blood in CD rat at 1 mg/kg, iv; type: ADME, organism-based; design: dose 1 mg/kg, route intravenous; conditions: read-out: BBR
[14] = Clearance in CD rat at 3 mg/kg, po and 1 mg/kg, iv; type: ADME, organism-based; conditions: in vivo; summary of the method: as §2
[15] = tested on: Liver; assay: Metabolic stability in dog liver microsomes; type: ADME, Canis lupus familiaris, Microsome
[16] = molecular target: T2, Histamine H1 receptor; assay: Antagonist activity at human recombinant histamine H1 receptor expressed in intact CHO cells assessed as inhibition of histamine-induced cellular calcium mobilization at 100 nM after 30 mins by FLIPR assay; type: functional, cell-based; conditions: read-out: pA2 (converted)
Summary of the method: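 Intact CHO cells expressing recombinant human H1; Fluo-4AM calcium dye read on FLIPR. Histamine concentration-response curves run without or with antagonist at a single 100 nM, 30 min incubation. EC50 from four-parameter logistic fit; pA2 = log(DR-1) - log[B], DR being EC50 with antagonist over control EC50.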

[17] = Volume of distribution at steady state in CD rat at 3 mg/kg, po and 1 mg/kg, iv; type: ADME, organism-based; conditions: in vivo, read-out: Vdss; summary of the method: as §2
[18] = molecular target: T3, Cytochrome P450 1A2 (Homo sapiens, UniProt P05177); assay: Inhibition of CYP1A2; type: ADME
T3 sequence (P05177 whole entry): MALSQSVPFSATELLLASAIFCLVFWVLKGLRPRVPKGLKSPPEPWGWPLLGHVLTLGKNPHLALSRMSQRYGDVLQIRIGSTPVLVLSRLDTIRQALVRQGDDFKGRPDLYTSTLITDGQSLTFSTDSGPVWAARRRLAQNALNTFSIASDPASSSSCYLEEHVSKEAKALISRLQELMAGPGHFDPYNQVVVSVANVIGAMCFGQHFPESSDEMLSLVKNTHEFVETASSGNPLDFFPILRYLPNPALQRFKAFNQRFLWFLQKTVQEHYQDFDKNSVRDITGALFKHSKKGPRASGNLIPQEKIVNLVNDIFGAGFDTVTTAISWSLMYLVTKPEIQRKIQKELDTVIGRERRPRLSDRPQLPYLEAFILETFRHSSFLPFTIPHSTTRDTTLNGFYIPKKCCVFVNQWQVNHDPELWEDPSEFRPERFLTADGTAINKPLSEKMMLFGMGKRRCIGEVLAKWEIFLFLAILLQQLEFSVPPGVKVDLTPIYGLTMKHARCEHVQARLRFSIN

[19] = Oral bioavailability in CD rat at 3 mg/kg; type: ADME, organism-based; conditions: in vivo; summary of the method: as §2
[20] = Half life in CD rat at 3 mg/kg, po and 1 mg/kg, iv; type: ADME, organism-based; conditions: in vivo; summary of the method: as §2
[21] = tested on: Heart; assay: Cardiotoxicity in rabbit heart assessed as induction of QT interval prolongation; type: toxicity, tissue-based, Oryctolagus cuniculus
[22] = molecular target: T4, Alpha-1A adrenergic receptor (Homo sapiens, UniProt P35348); assay: Binding affinity to human adrenergic alpha1A receptor expressed in rat intact fibroblasts
T4 sequence (P35348 whole entry): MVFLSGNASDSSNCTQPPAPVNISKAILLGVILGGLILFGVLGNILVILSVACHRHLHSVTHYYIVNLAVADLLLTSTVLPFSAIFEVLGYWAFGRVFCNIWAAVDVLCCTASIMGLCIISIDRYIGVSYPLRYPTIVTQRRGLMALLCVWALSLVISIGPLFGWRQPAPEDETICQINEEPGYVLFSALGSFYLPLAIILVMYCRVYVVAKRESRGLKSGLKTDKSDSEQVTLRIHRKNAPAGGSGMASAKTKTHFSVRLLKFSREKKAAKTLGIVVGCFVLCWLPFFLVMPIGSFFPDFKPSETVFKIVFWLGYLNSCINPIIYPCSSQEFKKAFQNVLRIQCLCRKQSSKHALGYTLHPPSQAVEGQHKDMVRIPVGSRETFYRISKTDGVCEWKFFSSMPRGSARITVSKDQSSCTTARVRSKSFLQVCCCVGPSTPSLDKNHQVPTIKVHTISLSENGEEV

[23] = Half life in Beagle dog at 3 mg/kg, po and 1 mg/kg, iv; type: ADME, organism-based, Canis lupus familiaris; conditions: in vivo; summary of the method: as §1
[24] = molecular target: T1, Voltage-gated inwardly rectifying potassium channel KCNH2; assay: Displacement of labeled dofetilide human ERG
[25] = molecular target: T5, Alpha-1B adrenergic receptor (Homo sapiens, UniProt P35368); assay: Binding affinity to human adrenergic Alpha-1B receptor expressed in rat intact fibroblasts
T5 sequence (P35368 whole entry): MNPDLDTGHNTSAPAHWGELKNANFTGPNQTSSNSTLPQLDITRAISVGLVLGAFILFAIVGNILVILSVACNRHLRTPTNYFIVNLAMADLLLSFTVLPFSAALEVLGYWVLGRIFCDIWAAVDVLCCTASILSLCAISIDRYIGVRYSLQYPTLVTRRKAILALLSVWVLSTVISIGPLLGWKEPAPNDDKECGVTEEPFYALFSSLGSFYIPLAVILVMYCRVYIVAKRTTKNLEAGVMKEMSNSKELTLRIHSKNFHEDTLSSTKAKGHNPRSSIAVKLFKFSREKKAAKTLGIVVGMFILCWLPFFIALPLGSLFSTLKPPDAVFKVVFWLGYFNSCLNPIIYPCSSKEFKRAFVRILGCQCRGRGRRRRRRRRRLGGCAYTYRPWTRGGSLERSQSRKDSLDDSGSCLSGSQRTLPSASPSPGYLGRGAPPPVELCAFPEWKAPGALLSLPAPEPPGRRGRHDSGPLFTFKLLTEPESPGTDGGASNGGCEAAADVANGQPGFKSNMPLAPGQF
Summary of the method: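 Plate-based calcium imaging in intact Rat1 fibroblasts expressing the human α1B adrenoceptor.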

[26] = tested on: Hepatocyte; assay: Metabolic stability in human hepatocytes; type: ADME, cell-based
[27] = molecular target: Cytochrome P450 2C19 (Homo sapiens, UniProt P33261); assay: Inhibition of CYP2C19; type: ADME
Sequence of Cytochrome P450 2C19 (P33261 whole entry): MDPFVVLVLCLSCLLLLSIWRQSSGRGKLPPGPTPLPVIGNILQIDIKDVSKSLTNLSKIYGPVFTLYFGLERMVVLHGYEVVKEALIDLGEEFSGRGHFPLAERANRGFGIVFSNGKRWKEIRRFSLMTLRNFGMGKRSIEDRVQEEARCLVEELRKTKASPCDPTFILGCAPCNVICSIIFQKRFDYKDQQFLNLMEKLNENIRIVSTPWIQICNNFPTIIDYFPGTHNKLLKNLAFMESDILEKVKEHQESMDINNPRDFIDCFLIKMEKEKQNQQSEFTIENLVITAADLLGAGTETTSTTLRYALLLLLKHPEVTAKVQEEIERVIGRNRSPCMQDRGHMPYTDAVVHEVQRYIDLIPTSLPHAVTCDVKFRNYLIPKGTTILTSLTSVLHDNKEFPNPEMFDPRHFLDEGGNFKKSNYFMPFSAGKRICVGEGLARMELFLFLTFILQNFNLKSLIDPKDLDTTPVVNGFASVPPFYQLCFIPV

[28] = Oral bioavailability in Beagle dog at 3 mg/kg; type: ADME, organism-based, Canis lupus familiaris; conditions: in vivo; summary of the method: as §1
[29] = tested on: Liver microsomes; assay: Metabolic stability in rat liver microsomes; type: ADME, Microsome
[30] = molecular target: Histamine H2 receptor (Homo sapiens, UniProt P25021); assay: Binding affinity to human histamine H2 receptor
Sequence of Histamine H2 receptor (P25021 whole entry): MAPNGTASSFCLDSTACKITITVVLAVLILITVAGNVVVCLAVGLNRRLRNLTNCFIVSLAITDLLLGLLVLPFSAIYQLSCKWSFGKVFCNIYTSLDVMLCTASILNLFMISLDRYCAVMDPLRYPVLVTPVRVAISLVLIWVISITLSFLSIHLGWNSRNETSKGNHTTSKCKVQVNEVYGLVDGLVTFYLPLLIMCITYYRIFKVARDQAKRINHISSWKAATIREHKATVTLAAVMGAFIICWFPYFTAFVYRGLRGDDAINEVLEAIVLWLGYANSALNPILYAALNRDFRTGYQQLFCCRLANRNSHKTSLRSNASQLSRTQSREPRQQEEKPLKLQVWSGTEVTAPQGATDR

[31] = tested on: Cavia porcellus; assay: Antiallergic rhinitis activity in conscious guinea pig assessed as duration of inhibition of histamine-induced nasal congestion at 0.1 to 1 mg/ml administered intranasally; type: functional
[32] = Volume of distribution at steady state in Beagle dog at 2 mg/kg, po and 1 mg/kg, iv; type: ADME, organism-based, Canis lupus familiaris; conditions: in vivo, read-out: Vdss
[33] = Half life in Beagle dog at 2 mg/kg, po and 1 mg/kg, iv; type: ADME, organism-based, Canis lupus familiaris; conditions: in vivo
[34] = Clearance in Beagle dog at 2 mg/kg, po and 1 mg/kg, iv; type: ADME, organism-based, Canis lupus familiaris; conditions: in vivo
[35] = tested on: Cavia porcellus; assay: Antiallergic rhinitis activity in conscious guinea pig assessed as duration of inhibition of histamine-induced nasal congestion at 1 mg/ml administered intranasally; type: functional
[36] = molecular target: Histamine H3 receptor (Homo sapiens, UniProt Q9Y5N1); assay: Antagonist activity at human recombinant histamine H3 receptor expressed in CHO cells assessed as inhibition of histamine-induced GTP-gammaS binding; type: functional, cell-based
Sequence of Histamine H3 receptor (Q9Y5N1 whole entry): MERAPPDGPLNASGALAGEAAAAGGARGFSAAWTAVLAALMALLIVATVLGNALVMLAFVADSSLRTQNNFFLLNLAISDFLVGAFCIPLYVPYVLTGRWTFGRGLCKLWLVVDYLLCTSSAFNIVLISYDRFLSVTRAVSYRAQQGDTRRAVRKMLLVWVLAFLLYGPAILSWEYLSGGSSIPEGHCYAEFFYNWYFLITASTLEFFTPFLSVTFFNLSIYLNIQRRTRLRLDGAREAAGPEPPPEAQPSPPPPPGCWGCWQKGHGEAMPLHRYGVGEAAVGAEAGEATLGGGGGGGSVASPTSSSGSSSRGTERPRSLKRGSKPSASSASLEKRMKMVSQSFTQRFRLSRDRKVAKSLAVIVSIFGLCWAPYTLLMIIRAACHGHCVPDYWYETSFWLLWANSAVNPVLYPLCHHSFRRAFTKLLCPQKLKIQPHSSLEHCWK
Summary of the method: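 Membranes from CHO cells transfected with cloned human H3 receptor; reduction of histamine-stimulated GTPγS binding, detected by scintillation proximity.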

[37] = Oral bioavailability in Beagle dog at 2 mg/kg; type: ADME, organism-based, Canis lupus familiaris; conditions: in vivo
[38] = Bioavailability in intranasally dosed human; type: ADME, organism-based; conditions: in vivo, inhaled or intranasal
[39] = Solubility of the compound in phosphate buffered saline at pH 7.4; type: physicochemical
[40] = Lipophilicity, log D of the compound; type: physicochemical; conditions: octanol/water; read-out: logD

## O=c1c2ccccc2c(Cc2ccc(Cl)cc2)nn1C[C@H]1CCCN1CCCCc1ccc(OCCCN2CCCCCC2)cc1 [GSK-1004723]
[1]
  Vd: 22 L/kg
[2]
  IC50: > 3000 nM
[3]
  clearance: 27 mL/min/kg
[4]
  dose excreted at 24 h: < 1%
[5]
  IC50: 300 nM
[6]
  IC50: 40 nM
[7]
  IC50: 10000 nM
[8]
  inhibition (INH): Active
[9]
  LBF: 35%
[10]
  Ki: 10 nM
[11]
  Stability: Stable
[12]
  LBF: 87%
[13]
  Kp: 0.6
[14]
  clearance: 30 mL/min/kg
[15]
  Stability: Stable
[16]
  Kb: 0.794 nM
[17]
  Vd: 3.9 L/kg
[18]
  IC50: > 3000 nM
[19]
  bioavailability: 4%
[20]
  half-life: 2.2 h
[21]
  Activity: Non-toxic
[22]
  Ki: 39.8 nM
[23]
  half-life: 9.4 h
[24]
  IC50: 50.1 nM
[25]
  Ki: 31.6 nM
[26]
  Stability: Unstable
[27]
  IC50: > 3000 nM
[28]
  bioavailability: 19%
[29]
  Stability: Stable
[30]
  IC50: 10000 nM
[31]
  Time: 72 h

## CN1CCCC(n2nc(Cc3ccc(Cl)cc3)c3ccccc3c2=O)CC1 (racemic) [AZELASTINE]
[32]
  Vd: 4.9 L/kg
[6]
  IC50: 1000 nM
[9]
  LBF: 41%
[13]
  Kp: 7.5
[14]
  clearance: 35 mL/min/kg
[17]
  Vd: 1.8 L/kg
[33]
  half-life: 3.2 h
[19]
  bioavailability: 7%
[20]
  half-life: 1 h
[22]
  Ki: 50.1 nM
[34]
  clearance: 22 mL/min/kg
[25]
  Ki: 50.1 nM
[35]
  Time: <24 h
[36]
  Ki: 158 nM
[37]
  bioavailability: 46%
[38]
  bioavailability: 40%

## CN1CCCC(n2nc(Cc3ccc(Cl)cc3)c3ccccc3c2=O)CC1.Cl (racemic) [AZELASTINE HYDROCHLORIDE]
[39]
  solubility: 144 µg/mL
[40]
  logD: 2.25
